According to BindingDB's records for doi:10.1021/jm0309203 (University of Bath, 2003):

Assays:
Mu-type opioid receptor = Mu-type opioid receptor (Homo sapiens, UniProt P35372); assay: Binding affinity against cloned human Opioid receptor mu 1 transfected into chinese hamster ovary cells using [3H]DAMGO as radioligand
How it was run: (§1)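 Competition binding in CHO cells transfected with cloned human opioid receptors, using [3H]DAMGO (μ), [3H]Cl-DPDPE (δ) and [3H]U69,593 (κ) as displaced radioligands. Hill slopes were examined. Data are averages of two experiments, each run in triplicate.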

[1] = target: Delta-type opioid receptor (Homo sapiens, UniProt P41143); assay: Binding affinity against cloned human Opioid receptor delta 1 transfected into chinese hamster ovary cells using [3H]Cl-DPDPE as radioligand; how it was run: as §1
Chain of Delta-type opioid receptor (P41143 whole entry): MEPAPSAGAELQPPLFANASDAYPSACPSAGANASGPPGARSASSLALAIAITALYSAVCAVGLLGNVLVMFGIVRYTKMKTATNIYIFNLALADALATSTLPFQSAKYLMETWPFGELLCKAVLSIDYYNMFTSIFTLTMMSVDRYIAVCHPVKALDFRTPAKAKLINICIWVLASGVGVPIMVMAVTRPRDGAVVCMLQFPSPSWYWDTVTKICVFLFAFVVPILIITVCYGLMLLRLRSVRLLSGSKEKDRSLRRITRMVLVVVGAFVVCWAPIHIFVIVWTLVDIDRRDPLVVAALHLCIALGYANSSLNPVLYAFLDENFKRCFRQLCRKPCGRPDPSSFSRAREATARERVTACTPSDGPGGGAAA

Chain of Mu-type opioid receptor (P35372 whole entry): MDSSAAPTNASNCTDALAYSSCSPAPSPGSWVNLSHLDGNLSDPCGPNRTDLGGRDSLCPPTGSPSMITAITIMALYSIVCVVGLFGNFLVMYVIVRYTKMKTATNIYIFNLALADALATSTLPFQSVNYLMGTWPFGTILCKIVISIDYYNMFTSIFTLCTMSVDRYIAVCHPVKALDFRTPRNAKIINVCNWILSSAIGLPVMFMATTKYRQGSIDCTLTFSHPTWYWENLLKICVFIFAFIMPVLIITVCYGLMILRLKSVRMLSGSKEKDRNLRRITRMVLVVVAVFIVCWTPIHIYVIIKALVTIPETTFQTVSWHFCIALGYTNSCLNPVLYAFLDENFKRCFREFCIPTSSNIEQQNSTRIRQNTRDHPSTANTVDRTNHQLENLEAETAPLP

SMILES	Ki (Mu-type opioid receptor)	Ki [1]
NC(=Nc1ccc2[nH]c3c(c2c1)C[C@@]1(O)C2Cc4ccc(O)c5c4[C@@]1(CCN2CC1CC1)[C@H]3O5)NCc1ccccc1 [7-benzylamino(imino)methylamino-22-cyclopropylmethyl-14-oxa-11,22-diazaheptacyclo[13.9.1.01,13.02,21.04,12.05,10.019,25]pentacosa-4(12),5(10),6,8,15,17,19(25)-heptaene-2,16-diol]	10 nM	–
CCCNC(=Nc1ccc2[nH]c3c(c2c1)C[C@@]1(O)C2Cc4ccc(O)c5c4[C@@]1(CCN2CC1CC1)[C@H]3O5)NCC1CC1 [22-cyclopropylmethyl-7-cyclopropylmethylamino(propylimino)methylamino-14-oxa-11,22-diazaheptacyclo[13.9.1.01,13.02,21.04,12.05,10.019,25]pentacosa-4(12),5(10),6,8,15,17,19(25)-heptaene-2,16-diol]	–	15 nM
